ChEMBL document CHEMBL5649170, “Sustained microglial depletion with CSF1R inhibitor impairs parenchymal plaque development in an Alzheimer's disease model” (Nat Commun, 2019)
Calls of active or inactive are those of the source. No cut-off for these calls is given here.

How the values were obtained:
[1] = Effect on Siglech gene expression in wild type mouse thalamus at 1200 ppm administered as rodent chow starting from 1.5 months and measured after 7 months by RNA-Seq analysis (reference value: 2.864 to 4.605 RPKM); type: functional; conditions: route po, time 5.5 months, 4015 h
Mus musculus [2] = test: Antialzheimer activity in 5XFAD mouse assessed as number of GFAP positive cells per FOV at 1200 ppm administered as rodent chow starting from 1.5 months to 4 months followed by compound removal and measured after 1 month by immunolabeling based confocal microscopic analysis (reference value: 20 to 71); type: functional; conditions: route po, time 2.5 months, 1825 h
[3] = molecular target: Protein-tyrosine kinase 2-beta (Homo sapiens, UniProt Q14289); test: Inhibition of PTK2B (unknown origin)
[4] = molecular target: Tyrosine-protein kinase Fer (Homo sapiens, UniProt P16591); test: Inhibition of FER (unknown origin)
[5] = molecular target: Leucine-rich repeat serine/threonine-protein kinase 2 (Homo sapiens, UniProt Q5S007); test: Inhibition of LRRK2 (unknown origin)
[6] = Effect on Gls gene expression in wildtype mouse hippocampus assessed as percent change in Reads Per kilo base per Million mapped reads at 1200 ppm administered as rodent chow starting from 1.5 months and measured after 7 months by RNA-Seq analysis (reference value: 89.231 to 109.618 %); type: functional; conditions: route po, time 5.5 months, 4015 h
Mus musculus [7] = test: (§1) Antialzheimer activity in 5XFAD mouse assessed as iron reactivity by measuring hemosiderin intensity of prussian blue staining in thalamus at 1200 ppm administered as rodent chow starting from 1.5 months and measured after 4 months by confocal microscopic analysis (reference value: 0.1 to 4.094 a.u.); type: functional; conditions: route po, time 2.5 months, 1825 h
In short: (§2)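 Wild-type or 5xFAD mice fed PLX5622 (1200 ppm) in AIN-76A chow from 1.5 months of age, examined in 4- and 7-month-old cohorts. Brain sections stained with a Prussian blue kit per kit instructions to detect iron deposits (microbleeds).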

[8] = Effect on St8sia5 gene expression in wildtype mouse hippocampus assessed as percent change in Reads Per kilo base per Million mapped reads at 1200 ppm administered as rodent chow starting from 1.5 months and measured after 7 months by RNA-Seq analysis (reference value: 83.570 to 112.150 %); type: functional; conditions: route po, time 5.5 months, 4015 h
[9] = molecular target: Serine/threonine-protein kinase PAK 6 (Homo sapiens, UniProt Q9NQU5); test: Inhibition of PAK6 (unknown origin)
Mus musculus [10] = test: Prevention of Trem2 gene upregulation in 5XFAD mouse hippocampus at 1200 ppm administered as rodent chow starting from 1.5 months and measured after 7 months by Nanostring analysis; type: functional, tissue-based; conditions: route po, time 5.5 months
[11] = molecular target: Protein kinase C delta type (Homo sapiens, UniProt Q05655); test: Inhibition of PRKCD (unknown origin)
[12] = molecular target: Protein kinase C gamma type (Homo sapiens, UniProt P05129); test: Inhibition of PRKCG (unknown origin)
Mus musculus [13] = test: Antialzheimer activity in 5XFAD mouse assessed as time spent in open arm at 1200 ppm administered as rodent chow for 10 to 24 weeks by Elevated plus maze test (reference value: 34.1 to 208.9 sec); type: functional; conditions: route po, time 10-24 weeks
Mus musculus [14] = test: Antialzheimer activity in 5XFAD mouse assessed as number of Iba1 positive cells per FOV in subiculum at 1200 ppm administered as rodent chow starting from 1.5 months and measured after 7 months by immunolabeling based confocal microscopic analysis (reference value: 1284 to 1582); type: functional; conditions: route po, time 5.5 months, 4015 h
[15] = Drug concentration in 5XFAD mouse plasma at 1200 ppm administered as rodent chow for 10 to 24 weeks; type: ADME, cell-free; conditions: po, time 10-24 weeks
In short: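 WT or 5xFAD mice were started at 1.5 months of age on PLX5622 formulated at 1200 ppm in AIN-76A chow, with control chow as comparison. Feeding ran for 10 or 24 weeks. Terminal plasma and brain drug levels were then measured. Groups were sex-balanced and compared by two-tailed independent t-test.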

Mus musculus [16] = test: Effect on APP processing pathway in wildtype mouse assessed as C83 protein signal intensity in cortex at 1200 ppm administered as rodent starting from 1.5 months and measured after 7 months (reference value: 2.769 to 56.642 %); type: functional; conditions: route po, time 5.5 months, 4015 h
[17] = molecular target: Tyrosine-protein kinase Blk (Homo sapiens, UniProt P51451); test: Inhibition of BLK (unknown origin)
Mus musculus [18] = test: as §1, with “[…] cortex” for “thalamus”, “8.816” for “4.094”; type: functional; conditions: route po, time 2.5 months, 1825 h; in short: as §2
[19] = molecular target: Maternal embryonic leucine zipper kinase (Homo sapiens, UniProt Q14680); test: Inhibition of MELK (unknown origin)
[20] = molecular target: T1, Macrophage colony-stimulating factor 1 receptor (Mus musculus) (UniProt P09581); test: In vivo inhibition of CSF1R in wildtype mouse assessed as microglial elimination in cortex at 1200 ppm administered as rodent chow for 10 weeks by […] based confocal microscopic analysis relative to control; type: functional; parameters: scale not given: the % may be the effect or the level left; conditions: route po
T1 sequence (whole entry): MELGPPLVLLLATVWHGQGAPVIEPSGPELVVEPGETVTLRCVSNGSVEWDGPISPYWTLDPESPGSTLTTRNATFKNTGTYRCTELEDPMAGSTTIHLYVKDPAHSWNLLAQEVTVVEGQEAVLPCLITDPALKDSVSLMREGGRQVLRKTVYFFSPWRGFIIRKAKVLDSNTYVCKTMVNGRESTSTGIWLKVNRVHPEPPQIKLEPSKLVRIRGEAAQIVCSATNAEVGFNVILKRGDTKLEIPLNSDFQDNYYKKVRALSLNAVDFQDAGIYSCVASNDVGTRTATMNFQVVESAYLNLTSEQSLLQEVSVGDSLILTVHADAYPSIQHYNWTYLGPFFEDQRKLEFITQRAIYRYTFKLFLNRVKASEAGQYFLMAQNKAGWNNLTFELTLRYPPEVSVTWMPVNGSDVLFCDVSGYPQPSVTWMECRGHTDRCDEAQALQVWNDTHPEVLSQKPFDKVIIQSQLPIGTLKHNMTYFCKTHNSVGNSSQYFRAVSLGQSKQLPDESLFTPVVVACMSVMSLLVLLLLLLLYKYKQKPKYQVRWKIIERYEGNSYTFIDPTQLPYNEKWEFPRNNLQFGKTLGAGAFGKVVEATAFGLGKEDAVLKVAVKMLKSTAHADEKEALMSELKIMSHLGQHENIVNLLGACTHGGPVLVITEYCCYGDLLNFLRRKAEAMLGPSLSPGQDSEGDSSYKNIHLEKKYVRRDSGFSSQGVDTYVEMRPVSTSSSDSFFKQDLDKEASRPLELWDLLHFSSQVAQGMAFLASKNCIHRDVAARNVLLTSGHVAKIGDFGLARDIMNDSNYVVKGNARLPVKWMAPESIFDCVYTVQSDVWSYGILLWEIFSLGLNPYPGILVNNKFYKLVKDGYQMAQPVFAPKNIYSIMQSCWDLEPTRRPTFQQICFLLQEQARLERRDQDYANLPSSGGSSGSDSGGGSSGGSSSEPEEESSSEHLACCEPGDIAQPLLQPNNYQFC

[21] = molecular target: Protein kinase C beta type (Homo sapiens, UniProt P05771); test: Inhibition of PRKCB1 (unknown origin)
Mus musculus [22] = test: Effect on circulating leukocytes in wildtype mouse assessed as percentage of CD45+/PI- cells expressing CD8 at 1200 ppm administered as rodent chow for 10 to 24 weeks (reference value: 5.56 to 11.8 %); type: functional; conditions: route po, time 10-24 weeks

Leucine-rich repeat serine/threonine-protein kinase 2, sequence (Q5S007 whole entry): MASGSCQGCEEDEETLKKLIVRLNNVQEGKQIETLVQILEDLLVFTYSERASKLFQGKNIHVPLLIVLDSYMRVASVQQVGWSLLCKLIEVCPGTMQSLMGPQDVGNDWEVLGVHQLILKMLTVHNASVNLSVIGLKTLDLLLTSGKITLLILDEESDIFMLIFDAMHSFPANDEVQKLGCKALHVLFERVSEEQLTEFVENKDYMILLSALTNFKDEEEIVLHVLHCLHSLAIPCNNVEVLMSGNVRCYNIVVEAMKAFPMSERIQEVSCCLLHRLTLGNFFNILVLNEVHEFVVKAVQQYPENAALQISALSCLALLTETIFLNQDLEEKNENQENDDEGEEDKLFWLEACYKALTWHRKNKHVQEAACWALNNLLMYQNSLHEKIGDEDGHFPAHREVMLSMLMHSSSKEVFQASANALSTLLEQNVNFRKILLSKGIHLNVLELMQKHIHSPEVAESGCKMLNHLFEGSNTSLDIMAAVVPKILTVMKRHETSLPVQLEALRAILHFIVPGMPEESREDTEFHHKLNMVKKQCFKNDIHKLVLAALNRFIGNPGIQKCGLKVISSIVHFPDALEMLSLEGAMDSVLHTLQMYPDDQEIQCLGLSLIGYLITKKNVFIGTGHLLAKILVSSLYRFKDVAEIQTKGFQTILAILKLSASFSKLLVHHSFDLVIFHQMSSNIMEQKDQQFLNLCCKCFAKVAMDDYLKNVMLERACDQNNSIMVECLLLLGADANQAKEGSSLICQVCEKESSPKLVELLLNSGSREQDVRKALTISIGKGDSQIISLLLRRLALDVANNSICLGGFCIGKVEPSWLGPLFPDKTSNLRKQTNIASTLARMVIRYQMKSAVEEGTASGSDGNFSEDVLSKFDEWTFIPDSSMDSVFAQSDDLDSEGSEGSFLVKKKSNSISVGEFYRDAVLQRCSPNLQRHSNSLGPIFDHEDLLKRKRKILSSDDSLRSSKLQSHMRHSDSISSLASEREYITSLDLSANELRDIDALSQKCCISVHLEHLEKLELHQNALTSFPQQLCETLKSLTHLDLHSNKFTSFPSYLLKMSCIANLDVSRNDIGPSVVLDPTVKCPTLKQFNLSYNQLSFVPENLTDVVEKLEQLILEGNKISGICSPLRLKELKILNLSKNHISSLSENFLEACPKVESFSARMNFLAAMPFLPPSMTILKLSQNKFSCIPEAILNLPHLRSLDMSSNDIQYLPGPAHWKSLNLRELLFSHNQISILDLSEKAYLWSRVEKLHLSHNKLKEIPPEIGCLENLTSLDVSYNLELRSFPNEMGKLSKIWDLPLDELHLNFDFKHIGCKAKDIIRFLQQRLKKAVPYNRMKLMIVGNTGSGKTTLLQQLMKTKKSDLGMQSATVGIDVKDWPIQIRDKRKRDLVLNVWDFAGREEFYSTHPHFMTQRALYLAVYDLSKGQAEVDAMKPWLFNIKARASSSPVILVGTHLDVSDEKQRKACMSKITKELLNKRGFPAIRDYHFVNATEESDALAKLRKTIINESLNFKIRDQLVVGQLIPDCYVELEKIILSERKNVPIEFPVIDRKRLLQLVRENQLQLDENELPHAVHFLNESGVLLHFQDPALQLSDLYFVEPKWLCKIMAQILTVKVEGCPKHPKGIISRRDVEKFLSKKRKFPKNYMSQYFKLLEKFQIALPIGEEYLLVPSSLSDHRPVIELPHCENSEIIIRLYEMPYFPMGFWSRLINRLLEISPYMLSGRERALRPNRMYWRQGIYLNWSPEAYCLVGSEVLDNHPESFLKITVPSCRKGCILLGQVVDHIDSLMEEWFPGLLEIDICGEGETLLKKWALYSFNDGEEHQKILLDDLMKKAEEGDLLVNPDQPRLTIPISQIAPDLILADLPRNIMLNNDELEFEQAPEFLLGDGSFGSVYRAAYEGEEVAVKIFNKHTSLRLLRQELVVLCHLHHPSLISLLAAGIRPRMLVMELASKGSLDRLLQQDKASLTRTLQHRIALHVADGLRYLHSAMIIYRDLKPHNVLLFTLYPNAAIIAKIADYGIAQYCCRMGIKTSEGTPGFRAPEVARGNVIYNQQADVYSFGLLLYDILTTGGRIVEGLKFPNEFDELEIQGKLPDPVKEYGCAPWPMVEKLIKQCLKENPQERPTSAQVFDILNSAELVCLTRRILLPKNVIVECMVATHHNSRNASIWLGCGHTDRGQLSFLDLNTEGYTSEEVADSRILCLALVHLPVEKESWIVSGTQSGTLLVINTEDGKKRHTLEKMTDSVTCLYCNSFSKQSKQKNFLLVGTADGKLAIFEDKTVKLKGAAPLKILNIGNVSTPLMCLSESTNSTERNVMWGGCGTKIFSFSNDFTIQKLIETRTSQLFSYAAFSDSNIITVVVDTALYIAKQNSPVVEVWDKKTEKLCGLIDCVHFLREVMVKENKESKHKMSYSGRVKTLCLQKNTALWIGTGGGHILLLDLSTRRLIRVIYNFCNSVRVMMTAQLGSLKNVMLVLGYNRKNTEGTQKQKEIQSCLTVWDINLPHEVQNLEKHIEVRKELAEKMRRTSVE
Tyrosine-protein kinase Blk, sequence (P51451 whole entry): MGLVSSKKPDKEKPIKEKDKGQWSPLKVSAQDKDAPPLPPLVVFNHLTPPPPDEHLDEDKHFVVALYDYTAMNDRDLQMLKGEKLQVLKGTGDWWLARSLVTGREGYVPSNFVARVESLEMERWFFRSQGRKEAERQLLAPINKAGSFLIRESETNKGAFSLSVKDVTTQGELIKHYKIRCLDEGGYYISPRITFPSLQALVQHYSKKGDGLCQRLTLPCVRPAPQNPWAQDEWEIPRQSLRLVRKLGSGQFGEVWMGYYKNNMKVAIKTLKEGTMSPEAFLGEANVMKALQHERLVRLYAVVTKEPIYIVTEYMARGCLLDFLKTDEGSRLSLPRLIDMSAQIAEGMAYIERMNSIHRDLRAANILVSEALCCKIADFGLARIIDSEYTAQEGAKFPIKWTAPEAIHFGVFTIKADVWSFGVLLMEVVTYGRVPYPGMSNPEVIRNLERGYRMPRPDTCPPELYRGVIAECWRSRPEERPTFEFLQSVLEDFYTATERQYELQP
Protein kinase C delta type, sequence (Q05655 whole entry): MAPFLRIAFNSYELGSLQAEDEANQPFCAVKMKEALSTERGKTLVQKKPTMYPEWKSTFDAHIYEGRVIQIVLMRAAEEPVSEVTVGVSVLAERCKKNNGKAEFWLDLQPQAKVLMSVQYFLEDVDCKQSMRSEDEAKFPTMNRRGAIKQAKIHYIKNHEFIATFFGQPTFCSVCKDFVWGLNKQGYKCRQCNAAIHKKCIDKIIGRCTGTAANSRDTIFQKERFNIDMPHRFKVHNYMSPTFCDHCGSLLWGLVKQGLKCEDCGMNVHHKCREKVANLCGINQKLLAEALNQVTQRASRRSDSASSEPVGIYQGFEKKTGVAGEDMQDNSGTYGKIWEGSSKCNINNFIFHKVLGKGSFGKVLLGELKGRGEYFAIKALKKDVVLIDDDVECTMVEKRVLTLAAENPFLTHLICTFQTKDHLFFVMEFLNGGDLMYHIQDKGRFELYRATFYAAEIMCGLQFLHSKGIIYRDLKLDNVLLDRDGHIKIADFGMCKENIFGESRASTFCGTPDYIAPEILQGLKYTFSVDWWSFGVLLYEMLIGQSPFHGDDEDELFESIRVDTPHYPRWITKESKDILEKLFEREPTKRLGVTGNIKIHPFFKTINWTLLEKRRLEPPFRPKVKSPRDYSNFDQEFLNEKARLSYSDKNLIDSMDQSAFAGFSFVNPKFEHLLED
Maternal embryonic leucine zipper kinase, sequence (Q14680 whole entry): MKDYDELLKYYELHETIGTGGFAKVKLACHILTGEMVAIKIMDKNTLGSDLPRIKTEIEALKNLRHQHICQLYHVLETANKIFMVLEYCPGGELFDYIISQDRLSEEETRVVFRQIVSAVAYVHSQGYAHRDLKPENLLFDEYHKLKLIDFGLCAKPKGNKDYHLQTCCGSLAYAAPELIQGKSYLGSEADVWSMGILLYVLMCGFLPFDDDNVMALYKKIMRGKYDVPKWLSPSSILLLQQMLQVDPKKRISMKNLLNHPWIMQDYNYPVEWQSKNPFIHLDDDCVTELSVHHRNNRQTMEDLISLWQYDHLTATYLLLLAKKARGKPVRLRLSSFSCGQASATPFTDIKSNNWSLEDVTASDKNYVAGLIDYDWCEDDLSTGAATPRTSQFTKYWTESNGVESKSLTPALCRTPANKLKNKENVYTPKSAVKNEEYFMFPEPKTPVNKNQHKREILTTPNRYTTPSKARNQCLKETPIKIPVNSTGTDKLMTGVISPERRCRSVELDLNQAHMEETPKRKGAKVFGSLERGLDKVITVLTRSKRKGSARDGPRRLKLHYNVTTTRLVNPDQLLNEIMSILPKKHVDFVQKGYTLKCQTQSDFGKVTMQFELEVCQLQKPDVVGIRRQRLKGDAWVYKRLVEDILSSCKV

SMILES: COc1ncc(F)cc1CNc1ccc(Cc2c[nH]c3ncc(C)cc23)c(F)n1 [PLX-5622]
- Activity [1]: 0 RPKM
- Activity (Mus musculus [2]): 10
- IC50 [3]: > 1000 nM
- IC50 [4]: > 1000 nM
- IC50 [5]: > 1000 nM
- Activity [6]: 68.459%
- Flu intensity (Mus musculus [7]): 0.249 a.u.
- Activity [8]: 65.471%
- IC50 [9]: > 1000 nM
- Activity (Mus musculus [10]): Active
- IC50 [11]: > 1000 nM
- IC50 [12]: > 1000 nM
- Time (Mus musculus [13]): 157.6 s
- Activity (Mus musculus [14]): 25
- concentration [15]: 13.5 µM
- Activity (Mus musculus [16]): 9.38%
- IC50 [17]: > 1000 nM
- Flu intensity (Mus musculus [18]): 6.682 a.u.
- IC50 [19]: > 1000 nM
- Activity [20]: > 99%
- IC50 [21]: > 1000 nM
- Activity (Mus musculus [22]): 6.35%
